Laboratory results as given in paper PMC3270411 (Chemistry & biology, 2012).
Blank lines part the entries; values can stand above or below the compound they belong to.

How the values were obtained:
DNAPK = DNAPK (Homo sapiens, UniProt P78527); assay: KiNativ cellular kinase profiling; assay type: cell-based; conditions: A375 cells, 1 μM, 3 hours, labeling site ATP
[1] = tested on: c-Jun phosphorylation in HeLa and A375 cells; assay: cellular c-Jun phosphorylation, statements for both assay formats; assay type: cell-based; conditions: relative to JNK-IN-5
JNK = assay: pulse-chase ATP-biotin binding kinetics assay in A375 cells; assay type: cell-based; conditions: same pulse-chase protocol
Method in brief: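 A375 cells treated with 1 μM test compound for 1–5 h, then washed three times in PBS. Lysed in NP-40/CHAPS buffer for 30 min at 4°C, cleared, and gel-filtered into HEPES kinase buffer (about 5–15 mg/ml protein). Lysate labelled with 5 μM ATP-biotin probe for 1 h, reduced with DTT, alkylated with iodoacetamide, and pulled down on streptavidin for 2 h. Read-out: SDS-PAGE and JNK immunoblot.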

PIP4K2C = biological target: T1, PIP4K2C (Homo sapiens, UniProt Q8TBX8); assay: KiNativ cellular kinase profiling; assay type: cell-based; conditions: A375 cells, 1 μM, 3 hours, labeling site ATP
T1 sequence (Q8TBX8 1-421): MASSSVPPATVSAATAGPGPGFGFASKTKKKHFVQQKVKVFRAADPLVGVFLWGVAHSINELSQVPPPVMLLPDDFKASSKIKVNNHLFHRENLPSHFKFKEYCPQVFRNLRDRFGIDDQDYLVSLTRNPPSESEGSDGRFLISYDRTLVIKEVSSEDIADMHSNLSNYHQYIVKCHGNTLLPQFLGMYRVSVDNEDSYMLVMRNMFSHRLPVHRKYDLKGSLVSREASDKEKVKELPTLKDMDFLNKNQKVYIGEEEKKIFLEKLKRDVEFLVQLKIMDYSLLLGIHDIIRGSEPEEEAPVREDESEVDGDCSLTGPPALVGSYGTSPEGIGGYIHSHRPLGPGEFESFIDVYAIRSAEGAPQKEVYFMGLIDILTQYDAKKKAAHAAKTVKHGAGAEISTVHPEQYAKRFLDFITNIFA

PIK3C3 = PIK3C3 (Homo sapiens, UniProt Q8NEB9); assay: KiNativ cellular kinase profiling; assay type: cell-based; conditions: A375 cells, 1 μM, 3 hours, PIK3C3, labeling site ATP
JNK3 = JNK3 (Homo sapiens, UniProt P53779); assay: intact protein mass spectrometry of inhibitor-labeled JNK3; assay type: binding; conditions: incubation with JNK3, electrospray mass spectrometry
IRAK1 [2] = biological target: T2, IRAK1 (Homo sapiens, UniProt P51617); assay: follow-up IC50 determination after enzymatic panel; assay type: biochemical
ERK8 = ERK8 (Homo sapiens, UniProt Q8TD08); assay: follow-up IC50 determination after enzymatic panel; assay type: biochemical
KIT(L576P) = KIT(L576P) (Homo sapiens, UniProt P10721, L576P); assay: KinomeScan dissociation constant; assay type: binding
NUAK1 = NUAK1 (Homo sapiens, UniProt O60285); assay: follow-up IC50 determination after enzymatic panel; assay type: biochemical
[3] = tested on: potential additional kinase targets; assay: follow-up biochemical and binding assays on potent binding targets; conditions: enzymatic assay or dissociation constant follow-up
IRAK1 [4] = biological target: T2, IRAK1; assay: enzymatic kinase assay on potential off-target; assay type: biochemical; conditions: IC50 (nM) (enzymatic) IRAK1
KIT(V559D,T670I) = KIT(V559D,T670I) (Homo sapiens, UniProt P10721, T670I/V559D); assay: KinomeScan dissociation constant; assay type: binding
MET(M250T) = MET(M250T) (Homo sapiens, UniProt P08581, M1250T); assay: enzymatic kinase assay on potential off-target; assay type: biochemical

Sequence of PIK3C3 (Q8NEB9 whole entry): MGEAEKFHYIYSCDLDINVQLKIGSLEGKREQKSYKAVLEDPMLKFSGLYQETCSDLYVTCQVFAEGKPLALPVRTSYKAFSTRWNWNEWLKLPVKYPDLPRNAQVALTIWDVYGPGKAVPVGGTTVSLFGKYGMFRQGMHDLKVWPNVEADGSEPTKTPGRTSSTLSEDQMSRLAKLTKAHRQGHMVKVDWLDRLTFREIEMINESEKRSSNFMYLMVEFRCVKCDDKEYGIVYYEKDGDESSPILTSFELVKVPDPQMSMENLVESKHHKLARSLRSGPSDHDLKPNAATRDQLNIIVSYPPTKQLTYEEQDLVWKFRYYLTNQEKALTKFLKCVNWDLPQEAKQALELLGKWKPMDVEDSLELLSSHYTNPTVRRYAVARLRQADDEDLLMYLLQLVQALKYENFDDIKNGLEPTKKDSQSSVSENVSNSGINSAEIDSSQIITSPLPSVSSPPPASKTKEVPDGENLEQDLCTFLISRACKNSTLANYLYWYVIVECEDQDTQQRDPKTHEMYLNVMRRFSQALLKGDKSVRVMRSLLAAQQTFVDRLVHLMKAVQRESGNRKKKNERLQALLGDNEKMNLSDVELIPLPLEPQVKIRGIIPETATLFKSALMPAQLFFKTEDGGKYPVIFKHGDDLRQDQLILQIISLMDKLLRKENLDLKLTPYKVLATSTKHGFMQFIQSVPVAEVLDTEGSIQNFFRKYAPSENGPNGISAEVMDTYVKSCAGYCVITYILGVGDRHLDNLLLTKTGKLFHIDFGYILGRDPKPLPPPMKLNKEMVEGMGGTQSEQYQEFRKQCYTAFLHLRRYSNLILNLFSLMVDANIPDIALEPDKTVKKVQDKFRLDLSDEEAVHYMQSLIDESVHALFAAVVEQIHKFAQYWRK
Sequence of DNAPK (P78527 whole entry): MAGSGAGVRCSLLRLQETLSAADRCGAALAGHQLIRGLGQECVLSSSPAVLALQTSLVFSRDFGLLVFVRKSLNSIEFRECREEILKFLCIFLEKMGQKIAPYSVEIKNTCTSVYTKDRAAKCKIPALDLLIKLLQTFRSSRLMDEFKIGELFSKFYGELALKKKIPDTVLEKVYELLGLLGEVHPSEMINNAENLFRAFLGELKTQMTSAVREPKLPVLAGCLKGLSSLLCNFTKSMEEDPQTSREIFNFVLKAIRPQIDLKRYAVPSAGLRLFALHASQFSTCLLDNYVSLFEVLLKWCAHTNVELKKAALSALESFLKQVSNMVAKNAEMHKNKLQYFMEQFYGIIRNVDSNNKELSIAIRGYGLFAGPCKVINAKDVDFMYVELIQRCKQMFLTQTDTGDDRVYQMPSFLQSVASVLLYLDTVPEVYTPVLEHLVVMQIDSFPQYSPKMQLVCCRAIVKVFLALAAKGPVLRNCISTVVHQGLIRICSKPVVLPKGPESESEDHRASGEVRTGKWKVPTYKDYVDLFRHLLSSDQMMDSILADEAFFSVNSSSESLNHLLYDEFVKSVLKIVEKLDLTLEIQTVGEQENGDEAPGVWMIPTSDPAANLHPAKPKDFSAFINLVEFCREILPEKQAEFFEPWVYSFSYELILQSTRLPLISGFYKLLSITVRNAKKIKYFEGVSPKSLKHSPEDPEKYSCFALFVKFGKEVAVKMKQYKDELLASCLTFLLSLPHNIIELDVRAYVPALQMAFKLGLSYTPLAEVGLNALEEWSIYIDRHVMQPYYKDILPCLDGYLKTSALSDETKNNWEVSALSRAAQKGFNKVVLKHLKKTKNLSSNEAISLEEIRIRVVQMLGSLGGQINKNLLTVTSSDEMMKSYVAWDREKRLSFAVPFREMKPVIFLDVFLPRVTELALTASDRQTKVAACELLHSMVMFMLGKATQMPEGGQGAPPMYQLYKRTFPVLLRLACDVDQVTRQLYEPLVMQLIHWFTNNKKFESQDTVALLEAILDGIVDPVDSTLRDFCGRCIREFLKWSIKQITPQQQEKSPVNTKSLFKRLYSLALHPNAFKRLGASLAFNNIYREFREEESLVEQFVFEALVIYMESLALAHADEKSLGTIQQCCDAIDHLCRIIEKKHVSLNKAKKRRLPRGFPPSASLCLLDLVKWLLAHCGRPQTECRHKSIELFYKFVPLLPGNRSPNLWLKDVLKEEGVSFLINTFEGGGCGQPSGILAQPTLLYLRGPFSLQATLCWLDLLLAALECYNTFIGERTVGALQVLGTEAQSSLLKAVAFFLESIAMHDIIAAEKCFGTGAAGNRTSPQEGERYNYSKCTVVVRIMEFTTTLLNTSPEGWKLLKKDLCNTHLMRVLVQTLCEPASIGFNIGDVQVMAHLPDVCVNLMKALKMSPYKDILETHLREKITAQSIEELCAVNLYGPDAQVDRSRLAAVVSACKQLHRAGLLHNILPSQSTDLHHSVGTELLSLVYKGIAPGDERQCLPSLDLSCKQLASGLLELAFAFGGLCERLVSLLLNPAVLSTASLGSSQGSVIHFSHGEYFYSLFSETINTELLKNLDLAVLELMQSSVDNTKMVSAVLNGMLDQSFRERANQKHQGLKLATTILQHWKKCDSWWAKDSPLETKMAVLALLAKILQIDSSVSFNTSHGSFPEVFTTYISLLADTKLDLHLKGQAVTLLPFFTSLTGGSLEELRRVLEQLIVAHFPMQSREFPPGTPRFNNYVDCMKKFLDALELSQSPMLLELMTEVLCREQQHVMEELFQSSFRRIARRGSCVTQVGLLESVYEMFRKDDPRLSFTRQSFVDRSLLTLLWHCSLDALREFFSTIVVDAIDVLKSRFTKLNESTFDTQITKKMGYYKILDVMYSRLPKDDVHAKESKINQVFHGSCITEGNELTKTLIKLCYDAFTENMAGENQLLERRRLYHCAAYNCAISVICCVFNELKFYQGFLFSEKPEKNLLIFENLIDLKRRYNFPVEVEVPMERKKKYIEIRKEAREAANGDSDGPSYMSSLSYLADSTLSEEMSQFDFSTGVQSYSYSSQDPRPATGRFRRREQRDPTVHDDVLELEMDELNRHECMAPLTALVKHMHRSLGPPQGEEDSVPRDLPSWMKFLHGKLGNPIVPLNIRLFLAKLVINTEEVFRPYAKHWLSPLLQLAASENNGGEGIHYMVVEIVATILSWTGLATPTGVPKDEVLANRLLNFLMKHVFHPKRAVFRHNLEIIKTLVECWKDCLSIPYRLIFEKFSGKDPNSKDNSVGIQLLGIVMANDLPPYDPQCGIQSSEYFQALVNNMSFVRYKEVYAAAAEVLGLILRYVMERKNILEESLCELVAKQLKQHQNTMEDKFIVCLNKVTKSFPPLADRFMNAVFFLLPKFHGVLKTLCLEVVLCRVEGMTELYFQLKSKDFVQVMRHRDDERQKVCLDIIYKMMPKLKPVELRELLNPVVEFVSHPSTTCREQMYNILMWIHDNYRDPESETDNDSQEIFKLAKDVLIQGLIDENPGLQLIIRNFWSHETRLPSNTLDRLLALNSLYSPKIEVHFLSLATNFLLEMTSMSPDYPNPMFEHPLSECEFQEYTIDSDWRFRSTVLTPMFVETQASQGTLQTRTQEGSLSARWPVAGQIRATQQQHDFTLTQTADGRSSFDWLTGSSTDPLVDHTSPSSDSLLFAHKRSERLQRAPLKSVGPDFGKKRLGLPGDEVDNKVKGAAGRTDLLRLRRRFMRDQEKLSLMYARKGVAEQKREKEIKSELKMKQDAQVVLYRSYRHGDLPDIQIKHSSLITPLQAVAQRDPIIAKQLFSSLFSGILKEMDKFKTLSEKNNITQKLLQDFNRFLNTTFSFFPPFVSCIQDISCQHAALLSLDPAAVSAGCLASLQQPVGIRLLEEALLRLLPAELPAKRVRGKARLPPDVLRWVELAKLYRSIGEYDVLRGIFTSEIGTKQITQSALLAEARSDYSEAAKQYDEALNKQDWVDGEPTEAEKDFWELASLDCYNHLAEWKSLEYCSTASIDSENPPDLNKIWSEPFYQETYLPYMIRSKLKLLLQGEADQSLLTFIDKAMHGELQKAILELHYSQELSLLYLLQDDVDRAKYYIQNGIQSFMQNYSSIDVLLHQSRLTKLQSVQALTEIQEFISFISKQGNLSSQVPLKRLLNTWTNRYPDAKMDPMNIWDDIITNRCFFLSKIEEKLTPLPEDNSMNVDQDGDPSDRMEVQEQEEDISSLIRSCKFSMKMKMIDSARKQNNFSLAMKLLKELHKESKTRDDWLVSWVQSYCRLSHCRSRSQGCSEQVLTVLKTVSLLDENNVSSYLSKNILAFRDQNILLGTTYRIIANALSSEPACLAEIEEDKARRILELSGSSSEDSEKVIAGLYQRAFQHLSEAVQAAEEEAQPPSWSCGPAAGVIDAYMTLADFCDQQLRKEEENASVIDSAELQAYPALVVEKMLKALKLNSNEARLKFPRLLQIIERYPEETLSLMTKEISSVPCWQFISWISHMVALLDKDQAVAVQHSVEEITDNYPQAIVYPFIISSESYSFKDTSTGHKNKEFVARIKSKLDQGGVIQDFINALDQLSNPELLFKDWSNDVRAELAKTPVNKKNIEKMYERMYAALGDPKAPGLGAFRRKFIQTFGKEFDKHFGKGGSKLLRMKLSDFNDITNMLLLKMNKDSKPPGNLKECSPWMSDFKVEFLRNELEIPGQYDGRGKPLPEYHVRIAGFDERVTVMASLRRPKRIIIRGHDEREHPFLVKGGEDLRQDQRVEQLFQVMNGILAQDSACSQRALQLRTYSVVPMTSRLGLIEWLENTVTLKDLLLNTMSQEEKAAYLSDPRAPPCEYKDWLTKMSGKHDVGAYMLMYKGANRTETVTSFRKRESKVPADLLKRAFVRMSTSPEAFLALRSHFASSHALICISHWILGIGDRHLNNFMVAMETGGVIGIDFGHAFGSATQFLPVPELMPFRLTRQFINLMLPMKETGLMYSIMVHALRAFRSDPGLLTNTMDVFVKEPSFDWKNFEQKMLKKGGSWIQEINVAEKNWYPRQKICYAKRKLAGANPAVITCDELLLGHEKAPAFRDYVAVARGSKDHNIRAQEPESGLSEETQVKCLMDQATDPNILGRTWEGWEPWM

SMILES: CCC(=O)Nc1cccc(C(=O)Nc2ccc(Nc3nccc(-c4cccnc4)n3)cc2)c1 [JNK-IN-6]
Percent inhibition of kinase labeling by ATP-biotin (DNAPK; first of two table lines): 51.1%
Percent inhibition of kinase labeling by ATP-biotin (DNAPK; second of two table lines): 31.7%
fold loss in potency / fold higher IC50 for cellular JNK inhibition [1]: 50 fold
protection of JNK from labeling by ATP-biotin (JNK): incapable of protecting JNK from labeling by ATP-biotin
Percent inhibition of kinase labeling by ATP-biotin (PIP4K2C; first of two table lines): −4.7%
Percent inhibition of kinase labeling by ATP-biotin (PIP4K2C; second of two table lines): 35.7%
Percent inhibition of kinase labeling by ATP-biotin (PIK3C3; first of two table lines): 26.5%
Percent inhibition of kinase labeling by ATP-biotin (PIK3C3; second of two table lines): 3.1%

SMILES: CN(C)C/C=C/C(=O)Nc1cccc(C(=O)Nc2ccc(Nc3nccc(-c4cccnc4)n3)cc2)c1 [JNK-IN-7]
covalent modification of JNK3 (mass spectrometry) (JNK3): addition of a single molecule of inhibitor to the protein and labeling of Cys154
IC50 (IRAK1 [2]): < 200 nM
IC50 (ERK8): < 200 nM
Kd (KIT(L576P)): 40 nM
IC50 (NUAK1): < 200 nM
number of additional kinases with Kd or IC50 of 100 nM or less [3]: eight
IC50 (IRAK1 [4]): ~10 nM

Kd (KIT(V559D,T670I)): 56 nM
IC50 (MET(M250T)): > 10000 nM
SMILES: Cc1cc(NC(=O)c2cccc(NC(=O)/C=C/CN(C)C)c2)ccc1Nc1nccc(-c2cccnc2)n1 [JNK-IN-8]

SMILES: CN(C)C/C=C/C(=O)Nc1cccc(C(=O)Nc2ccc(Nc3nccc(/C(C#N)=C4\Nc5ccccc5S4)n3)cc2)c1 [JNK-IN-12]
Percent inhibition of kinase labeling by ATP-biotin (DNAPK; first of two table lines): −65.4%
Percent inhibition of kinase labeling by ATP-biotin (DNAPK; second of two table lines): −80.7%
Percent inhibition of kinase labeling by ATP-biotin (PIP4K2C; first of two table lines): 43.9%
Percent inhibition of kinase labeling by ATP-biotin (PIP4K2C; second of two table lines): 42.6%
Percent inhibition of kinase labeling by ATP-biotin (PIK3C3; first of two table lines): 7.5%
Percent inhibition of kinase labeling by ATP-biotin (PIK3C3; second of two table lines): −0.5%
